# S1P3 ag – activates the human S1P3 receptor; Q99500; S1P3 NFAT-BLA reporter cells, agonism, FRET ratio; relative to 1 µM S1P, basal subtracted; activation, % at 4.5 µM; 60,000 compounds, 0.1% hits; AID 373;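 active means activation above the screen-wide mean plus 3 SD, cut at about 4.5% in these data, passing the limit was not always enough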
#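 Measure – % activation relative to 1 µM S1P (100%), per plate · System – stable CHO line with human S1P3, Gα16, NFAT-BLA reporter · Timing – cells plated overnight, compound 4 h 37 °C, substrate 2 h RT · Technique – fluorescent BLA substrate, ex 405 nm, em 460/535 nm ratio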
# HTR1A agonist – agonists of human 5-HT1a serotonin receptor | CHO 5-HT1a Ga15 NFAT-bla reporter, FRET ratio; 0% basal, 100% maximal reference agonist | activation, % at 10 µM | 65,000 compounds, 0.56% hits;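 active means activation above the screen-wide mean activation plus 3 SD, cut at about 19% in these data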;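 further: 0% = DMSO wells and 100% = 5-CT at EC100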
# Target sequence (P08908 whole entry, looked up): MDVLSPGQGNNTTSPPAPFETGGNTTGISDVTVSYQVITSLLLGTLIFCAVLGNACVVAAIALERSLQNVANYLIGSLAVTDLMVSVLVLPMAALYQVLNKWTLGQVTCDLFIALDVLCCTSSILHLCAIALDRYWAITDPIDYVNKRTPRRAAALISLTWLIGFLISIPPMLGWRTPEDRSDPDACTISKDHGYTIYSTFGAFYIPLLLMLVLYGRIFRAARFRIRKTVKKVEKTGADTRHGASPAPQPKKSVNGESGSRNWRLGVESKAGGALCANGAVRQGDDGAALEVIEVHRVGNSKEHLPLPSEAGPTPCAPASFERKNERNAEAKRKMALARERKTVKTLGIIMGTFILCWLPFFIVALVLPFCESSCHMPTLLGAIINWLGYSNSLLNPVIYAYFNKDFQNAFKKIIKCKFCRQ
# 5HT1E ag – 5-HT1E (human) receptor agonism | 65,000 compounds, 0.69% hits | AID 574 | activation, % at 6 µM | P28566 | CHO 5-HT1E Ga15 NFAT-bla reporter, FRET; 0% DMSO wells, 100% control agonist wells;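 active means activation above a set limit, the screen-wide mean activation plus 3 SD, cut at about 8.5% in these data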;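 further: 100% = positive control agonist at 1 µM giving full maximal response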
# S1P1 ag pot – activates or potentiates agonism at human S1P1 receptor | P21453 | activation, % at 9.5 µM | 56,000 compounds, 0.57% hits | S1P1 CRE-bla cells, forskolin, beta-lactamase FRET, potentiator mode; S1P1 agonist co-added at EC20, 2 nM; 100% = saturating reference agonist, 0% = basal | AID 449;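 active means activation above a cutoff set at the mean activation of all tested compounds plus 3 SD, cut at about 54% in these data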;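 further: forskolin at 4 µM as EC80 and the EC20 agonist is SEW2871; 100% = SEW2871 at its EC100 plus forskolin at EC80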
# HTR1E antagonist – antagonists of human 5-HT1E serotonin receptor. P28566. CHO 5-HT1E Ga15 NFAT-bla reporter, FRET, antagonist. inhibition, % at 6 µM. 65,000 compounds, 0.99% hits;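 active means inhibition above a set limit, the mean inhibition across every tested compound plus 3 SD, cut at about 29% in these data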;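 further: signal is the 460 over 535 nm emission ratio of beta-lactamase substrate; 0% = agonist plus DMSO wells and 100% = wells without agonist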
# 5HT1a antag – 5-HT1a (human) receptor antagonism. P08908. CHO 5-HT1a Ga15 NFAT-bla reporter, antagonist mode. inhibition, % at 10 µM. 62,000 compounds, 0.68% hits. AID 612;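 active means inhibition above the mean of all tested compounds plus 3 SD, cut at about 43% in these data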;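 further: receptor stimulated by 5-CT agonist at 100 nM near EC80; beta-lactamase reporter measured by ratiometric fluorescence of a cleavable substrate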
# * marks the source's active call; other numbers are inactive results; · = no result given. An excerpt weighted towards active compounds, which were near 2.9% of everything screened.
SMILES,S1P3 ag,HTR1A agonist,5HT1E ag,S1P1 ag pot,HTR1E antagonist,5HT1a antag
COc1cc(NS(=O)(=O)c2ccc(C)cc2)c2ncccc2c1,0,0,2,·,67*,67*
CCOC(=O)Nc1ccc2c(c1)N(C(=O)CCN(C)C)c1ccccc1S2,1,-1,1,82,19,46*
Cc1ccc(C)c(N2CCN(Cc3nnnn3C3CCCCC3)CC2)c1,-1,2,42*,-10,-9,26
Cc1cc(C)n(-c2nc(NC(C)C)nc(NC(C)C)n2)n1,0,-3,-2,-14,30*,11
O=C(CC(=O)N1CCN(c2ccccn2)CC1)Nc1ccc2nc3n(c(=O)c2c1)CCCCC3,0,11,0,-32,0,-11
CCOC(=O)N1CCC(Nc2c(NCCN3CCN(Cc4ccccc4)CC3)c(=O)c2=O)CC1,-1,0,0,-8,7,0
CCOC(=O)c1[nH]c2c(c1C)C(=O)CC(c1ccc(OCC)c(OC)c1)C2 (stereo not drawn),·,1,1,·,-5,-1
CC(=O)C1=C(O)C(=O)N(CCN2CCOCC2)C1c1ccccc1 (stereo not drawn),0,-2,9.3*,4,16,12
COc1ccccc1-c1cc(C(F)(F)F)nc(S(=O)(=O)CCCC(=O)N2CCCCC2C)n1 (stereo not drawn),0,5,4,3,2,64*
O=C(NCCc1c[nH]c2ccccc12)c1c(Cl)nc2sccn12,·,19,-2,·,33*,-9
COc1ccc(CN2CCC(C(=O)N3CCN(c4ccccc4F)CC3)CC2)cc1OC,-2,0,0,-22,-9,2
COc1ccc(OC)c(C2=Nn3c(nnc3-c3ccncc3)SC2)c1,·,3,1,·,16,-10
CC1(C)Cc2c(c(N3CCOCC3)nc3snc(N)c23)CO1,-3,359*,1,14,11,·
CCN(CC)c1nc2n(c(=O)n1)CCN2CC,0,0,0,3,-6,-5
Cc1cc(NC(=O)CCCSc2nc(-c3ccco3)cc(C(F)(F)F)n2)no1,-1,0,6,·,-6,-1
O=C(O)C1C2C=CC3(CN(Cc4ccncc4)C(=O)C13)O2 (stereo not drawn),-1,-2,0,-9,-8,-4
CC/C(=C\C(=O)c1cccnc1)Nc1ccc(C)c(C)c1,1,-3,0,5,-3,2
COc1cccc(-c2cc(C(F)(F)F)nc(NCc3ccco3)n2)c1,·,-1,-1,·,9,47*
Cc1cc(C(=O)CSc2nnc(-c3ccccc3)n2Cc2ccc3c(c2)OCO3)c(C)n1C,0,-1,1,7,-4,1
C=CCn1c(SCC(=O)N2CCN(C(=O)c3ccco3)CC2)nc2sc(CC)cc2c1=O,-1,2,-2,-1,16,-1
CC(=O)NC(CCS(C)(=O)=O)C(=O)Nc1ccccc1Cl (stereo not drawn),1,-5,-1,-28,-2,-4
COc1ccccc1N1CCN(C(=O)CSc2nc(-c3ccccc3)cc(=O)[nH]2)CC1,0,9,15*,3,-11,-2
CCCCC(=O)NC1(C(F)(F)F)C(=O)Nc2c1c(=O)n(C)c(=O)n2C (stereo not drawn),1,0,0,-7,-3,-16
Cc1ccsc1C(C(=O)NC1CCCCC1)N(C(=O)c1csnn1)C1CC1 (stereo not drawn),1,-2,-1,12,-2,6
Cc1ccc(-n2ncc3c(N4CCCC(C)C4)ncnc32)c(C)c1 (stereo not drawn),-1,0,0,73*,-14,-11
SMILES,S1P3 ag,HTR1A agonist,5HT1E ag,S1P1 ag pot,HTR1E antagonist,5HT1a antag
Cc1ccc(C)c(N2CCN(CC(=O)Nc3ccc4[nH]c(=O)[nH]c4c3)CC2)c1,-1,0,23*,-4,-9,8
CN1CCN(c2ccccc2NC(=O)c2ccc(Br)o2)CC1,-1,2,13*,-5,8,16
Cc1nnc(Sc2nc(Sc3nnc(C)s3)nc(N3CCN(C)CC3)n2)s1,-2,4,-1,-72,68*,78*
CN(C)CCOC(=O)CCc1ccccc1,-1,-6,0,-5,-4,-28
Cn1c(=O)oc2cc(S(=O)(=O)NC(Cc3ccccc3)C(=O)N3CCCCC3)ccc21 (stereo not drawn),0,0,0,-9,-5,-10
CCOC(=O)c1oc2ccccc2c1NC(=O)c1cccc(OC)c1OC,0,-2,0,-52,34*,33
Cn1c(C(=O)N(Cc2ccccc2)Cc2cccs2)cc2sccc21,-1,0,0,-11,9,43*
COC(=O)c1ccc(CSc2nc(C)nc3sc(C)c(C)c23)o1,0,-4,-1,7,33*,50*
Clc1ccc(Cn2ncc3c(NCc4ccco4)ncnc32)c(Cl)c1,-2,-1,0,50,39*,32
OC(COc1c(F)cc(Br)cc1F)CN1CCN(c2ccc(F)cc2)CC1 (stereo not drawn),0,9,2,-12,-7,63*
COC(=O)c1sccc1NC(=O)Cn1cnc2c1c(=O)n(C)c(=O)n2C,-1,0,-1,·,0,11
COc1ccc(CC(NC(C)=O)C(=O)NC2CCN(S(=O)(=O)c3ccccc3)CC2)cc1OC (stereo not drawn),1,2,2,0,-2,-14
CC(C)c1nnc(NC(=O)Cn2nc(-c3ccc4c(c3)OCCO4)ccc2=O)s1,1,-2,14*,8,0,-1
COC(=O)c1cc2oc(C)cc2n1CC(=O)N(C)c1ccccc1,-1,-1,11*,0,-5,-6
CCOC(=O)N1CCC(n2c(SCC(=O)NCCC3=CCCCC3)nc3ccccc3c2=O)CC1,·,0,-1,·,19,60*
COC(=O)c1ccc(CSc2nc3ccccc3c(=O)n2-c2ccc(OC)c(OC)c2)o1,0,5,0,-28,31*,13
Cc1ccc(C)c(N2CCN(c3ncnc4c3cnn4-c3ccccc3)CC2)c1,0,0,1,-25,-12,9
O=CN(Cc1ccco1)C1(C(=O)NC2CCCCC2)CCCCC1,0,-2,0,-9,-2,-1
N=c1c2c(-c3ccccc3)c(-c3ccccc3)n(Cc3ccccc3)c2ncn1CCCn1ccnc1,-1,2,0,-18,-16,·
CCCCOc1ccccc1C1CC(=O)NC2=C1C(=O)CCC2 (stereo not drawn),-2,-2,2,-24,29*,16
Cc1cc(C)n(-c2ccc(C(=O)NC3=NCCS3)cc2)n1,-1,2,2,10,0,12
Cc1nc(NC2=NCN(CCCN3CCOCC3)CN2)nc2c(C)cccc12,0,-1,15*,-26,-14,-11
COC(=O)c1ccccc1NC1c2ccccc2C(=O)N1c1cccnc1 (stereo not drawn),-1,56*,-1,-24,13,12
CCOC(=O)C1C(=O)CC(C)(O)C(C(=O)OCC)C1c1ccco1 (stereo not drawn),-1,1,0,-18,-8,-6

# Bioassay records from PubChem.
